Results as given in ChEMBL document CHEMBL3739331, “Synthesis and Bioactivities of Kanamycin B-Derived Cationic Amphiphiles” (J Med Chem, 2015).
Values after ≈ are worked out from the molar mass of the structure shown. Active and inactive are the calls of the source. The calls are words filed in the database; no cut-off is given here.

Legend:
[1] = Hemolytic activity against mouse RBC at 7.8 ug/ml after 60 mins; assay type: ADME, cell-based, Erythrocyte; settings: red blood cells, read-out: Activity
[2] = Hemolytic activity against mouse RBC at 62.5 ug/ml after 60 mins; assay type: ADME, cell-based, Erythrocyte; settings: red blood cells, read-out: Activity
[3] = Hemolytic activity against mouse RBC at 100 to 500 ug/ml after 60 mins; assay type: ADME, cell-based; settings: erythrocyte, 1 h
Klebsiella pneumoniae = test: Antibacterial activity against Klebsiella pneumoniae ATCC 27736 by microdilution method; assay type: functional
Procedure, shortened: (§1)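 Broth microdilution MIC against the named bacterial strain, reported in μg/mL; each determination run at least in duplicate.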

[4] = Activity of AAC(3)-4 (unknown origin) assessed as compound acetylation activity by Ellman's method
Bacillus subtilis = test: Antibacterial activity against Bacillus subtilis 168 by microdilution method; assay type: functional; settings: subsp. subtilis str. 168; procedure, shortened: as §1
Staphylococcus aureus [5] = test: Antibacterial activity against methicillin-resistant Staphylococcus aureus by microdilution method; assay type: functional
Procedure, shortened: (§2)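 Broth microdilution MIC, in μg/mL, against a panel of Gram-positive and Gram-negative strains. Run at least in duplicate.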

[6] = test system: Mycolicibacterium smegmatis; test: Antibacterial activity against Mycobacterium smegmatis MC2 155 by microdilution method; assay type: functional; settings: str. MC2 155; procedure, shortened: as §2
Staphylococcus aureus [7] = test: Antibacterial activity against Staphylococcus aureus ATCC 29213 by microdilution method; assay type: functional; procedure, shortened: as §1
Staphylococcus aureus [8] = test: Antibacterial activity against Staphylococcus aureus NRS382 (USA 100) by microdilution method; assay type: functional; procedure, shortened: as §1
Staphylococcus aureus [9] = test: Antibacterial activity against Staphylococcus aureus NRS383 (USA 200) by microdilution method; assay type: functional; procedure, shortened: as §1
Staphylococcus aureus [10] = test: Antibacterial activity against Staphylococcus aureus NRS385 (USA 300) by microdilution method; assay type: functional; procedure, shortened: as §2
Staphylococcus aureus [11] = test: Antibacterial activity against Staphylococcus aureus NRS22 (USA 600) by microdilution method; assay type: functional; procedure, shortened: as §1
[12] = test system: Staphylococcus epidermidis; test: Antibacterial activity against Staphylococcus epidermidis ATCC 12228 by microdilution method; assay type: functional; procedure, shortened: as §1
Enterococcus = test: Antibacterial activity against vancomycin-resistant Enterococcus by microdilution method; assay type: functional; procedure, shortened: as §2
Acinetobacter baumannii = test: Antibacterial activity against Acinetobacter baumannii ATCC 19606 by microdilution method; assay type: functional; procedure, shortened: as §1
Enterobacter cloacae = test: Antibacterial activity against Enterobacter cloacae ATCC 13047 by microdilution method; assay type: functional; procedure, shortened: as §1
Escherichia coli = test: Antibacterial activity against Escherichia coli MC1061 by microdilution method; assay type: functional; procedure, shortened: as §2
Pseudomonas aeruginosa = test: Antibacterial activity against Pseudomonas aeruginosa ATCC 27853 by microdilution method; assay type: functional; procedure, shortened: as §1
Salmonella enterica = test: Antibacterial activity against Salmonella enterica ATCC 14028 by microdilution method; assay type: functional; procedure, shortened: as §1
[13] = test system: Bacillus subtilis subsp. subtilis str. 168; test: Activity of Bacillus subtilis 168 APH(2'')-1a assessed as compound phosphorylation activity by Ellman's method
[14] = Activity of AAC(6')-1e/APH(2'')-1a (unknown origin) assessed as compound acetylation activity by Ellman's method
Serratia marcescens = test: Activity of Serratia marcescens AAC(6')-2d assessed as compound acetylation activity by Ellman's method
[15] = test system: Mycobacterium tuberculosis; test: Activity of Mycobacterium tuberculosis AAC(2')-1c assessed as compound acetylation activity by Ellman's method
[16] = test system: Mycobacterium tuberculosis; test: Activity of Mycobacterium tuberculosis Eis assessed as compound acetylation activity by Ellman's method
Candida albicans [17] = test: Antifungal activity against azole-resistant Candida albicans ATCC 10231 after 48 hrs by microbroth dilution method; assay type: functional; settings: ATCC 10231, 48 h
Procedure, shortened: (§3)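 Yeast MIC by broth microdilution, run in duplicate. The aminoglycoside compounds are read as MIC-0 (complete inhibition). Azoles are read as MIC-2 (50% inhibition).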

Candida albicans [18] = test: Antifungal activity against azole-resistant Candida albicans ATCC 64124 after 48 hrs by microbroth dilution method; assay type: functional; settings: ATCC 64124, 48 h; procedure, shortened: as §3
Candida albicans [19] = test: Antifungal activity against azole-susceptible Candida albicans ATCC MYA-2876 after 48 hrs by microbroth dilution method; assay type: functional; settings: ATCC MYA-2876, 48 h; procedure, shortened: as §3
Candida albicans [20] = test: Antifungal activity against azole-resistant Candida albicans ATCC 90819 after 48 hrs by microbroth dilution method; assay type: functional; settings: ATCC 90819, 48 h; procedure, shortened: as §3
Candida albicans [21] = test: Antifungal activity against azole-susceptible Candida albicans ATCC MYA-2310 after 48 hrs by microbroth dilution method; assay type: functional; settings: ATCC MYA-2310, 48 h; procedure, shortened: as §3
Candida albicans [22] = test: Antifungal activity against azole-resistant Candida albicans MYA-1237 after 48 hrs by microbroth dilution method; assay type: functional; settings: MYA-1237, 48 h; procedure, shortened: as §3
Candida albicans [23] = test: Antifungal activity against azole-resistant Candida albicans MYA-1003 after 48 hrs by microbroth dilution method; assay type: functional; settings: MYA-1003, 48 h; procedure, shortened: as §3
Aspergillus nidulans = test: Antifungal activity against Aspergillus nidulans ATCC 38163 after 48 hrs by microbroth dilution method; assay type: functional; settings: ATCC 38163, 48 h
Procedure, shortened: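 Filamentous fungus MIC by broth microdilution, run in duplicate. All compounds are read as MIC-0 (complete inhibition).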

## CCCCCCCCCCCCCCCCSC[C@@H]1O[C@@H](O[C@@H]2[C@@H](O)[C@H](O[C@@H]3O[C@@H](CN)[C@H](O)[C@@H](O)[C@@H]3N)[C@@H](N)C[C@H]2N)[C@@H](O)[C@H](N)[C@H]1O (stereo in doubt)
[1]
  hemolysis at 1 h, 7.8 ug/ml: 16%
[2]
  hemolysis at 1 h, 62.5 ug/ml: 81%
[3]
  Activity: Toxic
Klebsiella pneumoniae
  MIC: > 128 µg/mL
[4]
  Activity: inactive
Bacillus subtilis
  MIC: > 128 µg/mL
Staphylococcus aureus [5]
  MIC: > 128 µg/mL
[6]
  MIC: 8 µg/mL (≈ 11 µM)
Staphylococcus aureus [7]
  MIC: > 128 µg/mL
Staphylococcus aureus [8]
  MIC: 128 µg/mL (≈ 177 µM)
Staphylococcus aureus [9]
  MIC: > 128 µg/mL
Staphylococcus aureus [10]
  MIC: > 128 µg/mL
Staphylococcus aureus [11]
  MIC: 128 µg/mL (≈ 177 µM)
[12]
  MIC: > 128 µg/mL
Enterococcus
  MIC: 128 µg/mL (≈ 177 µM)
Acinetobacter baumannii
  MIC: > 128 µg/mL
Enterobacter cloacae
  MIC: > 128 µg/mL
Escherichia coli
  MIC: > 128 µg/mL
Pseudomonas aeruginosa
  MIC: > 128 µg/mL
Salmonella enterica
  MIC: > 128 µg/mL
[13]
  Activity: inactive
[14]
  Activity: inactive
Serratia marcescens
  Activity: inactive
[15]
  Activity: inactive
[16]
  Activity: inactive
Candida albicans [17]
  MIC: 3.9 µg/mL (≈ 5.39 µM)
Candida albicans [18]
  MIC: 3.9 µg/mL (≈ 5.39 µM)
Candida albicans [19]
  MIC: 3.9 µg/mL (≈ 5.39 µM)
Candida albicans [20]
  MIC: 3.9 µg/mL (≈ 5.39 µM)
Candida albicans [21]
  MIC: 3.9 µg/mL (≈ 5.39 µM)
Candida albicans [22]
  MIC: 3.9 µg/mL (≈ 5.39 µM)
Candida albicans [23]
  MIC: 3.9 µg/mL (≈ 5.39 µM)
Aspergillus nidulans
  MIC: 1.95 µg/mL (≈ 2.69 µM)
